MIC and ED50 data for six molecules are collected here from ChEMBL document CHEMBL1125434, “Preparation and in vitro and in vivo evaluation of quinolones with selective activity against gram-positive organisms” (1992).

Each structure is given as a SMILES string. Values after ≈ are worked out from the molar mass of the structure shown. A value given as a limit tells only on which side of the number the result lay.

Common to all, as to assay type: functional
The test system of one assay is Acinetobacter. Put plainly: In vitro minimum inhibitory concentration against Acinetobacter CMX 669 using brain-heart infusion agar. In short, it runs like this: (§1)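 Overnight cultures were grown in BHI broth at 36 °C. Twofold dilutions of a 2000 µg/mL stock were made in BHI agar, giving 200–0.005 µg/mL. Plates received about 10^4 organisms and were incubated for 18 h at 36 °C. MIC was the lowest concentration with no visible growth on the plate.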

The subject of a further assay is Enterococcus faecium. Put plainly: In vitro minimum inhibitory concentration against Enterococcus faecium ATCC 8043 using brain-heart infusion agar. The gist of the method: as §1
The subject of the next assay is Escherichia coli. Put plainly: In vitro minimum inhibitory concentration against Escherichia coli Juhl using brain-heart infusion agar. The gist of the method:
as §1

In another assay the test system is Klebsiella aerogenes. Put plainly: In vitro minimum inhibitory concentration against Enterobacter aerogenes ATCC 13048 using brain-heart infusion agar. The gist of the method: as §1
The subject of assay [1] is Klebsiella pneumoniae. Put plainly: In vitro minimum inhibitory concentration brain-heart infusion agar. The gist of the method: as §1
Assay [2] deals with Pseudomonas aeruginosa. Put plainly: Not Plasmodium species.
The subject of assay [3] is Pseudomonas aeruginosa. Put plainly: In vitro minimum inhibitory concentration against Pseudomonas aeruginosa A5007 using brain-heart infusion agar. In short, it runs like this: as §1
Assay [4] concerns Staphylococcus aureus. The assay can be described thus: In vitro minimum inhibitory concentration against Staphylococcus aureus ATCC 6538P using brain-heart infusion agar. In short, it runs like this: as §1
In assay [5] the test system is Staphylococcus aureus. The assay can be described thus: In vitro minimum inhibitory concentration against Staphylococcus aureus A 5177 using brain-heart infusion agar. In short, it runs like this: as §1
The subject of assay [6] is Staphylococcus aureus. Put plainly: In vitro minimum inhibitory concentration against Staphylococcus aureus CMX 553 using brain-heart infusion agar. The gist of the method: as §1
Assay [7] concerns Staphylococcus aureus. Put plainly: In vitro minimum inhibitory concentration against Staphylococcus aureus NCTC 10649 using brain-heart infusion agar. The gist of the method:
as §1

Assay [8] deals with Staphylococcus epidermidis. The assay can be described thus: In vitro minimum inhibitory concentration against Staphylococcus epidermidis 3159 using brain-heart infusion agar. In short, it runs like this: as §1
A further assay has as its system Streptococcus equinus. Put plainly: In vitro minimum inhibitory concentration against Streptococcus bovis A5169 using brain-heart infusion agar. In short, it runs like this:
as §1

Another assay has as its system Streptococcus agalactiae. Put plainly: In vitro minimum inhibitory concentration against Streptococcus agalactiae CMX 508 using brain-heart infusion agar. In short, it runs like this: as §1
Another assay has as its system Streptococcus pyogenes. The assay can be described thus: In vitro minimum inhibitory concentration against Streptococcus pyogenes 930 using brain-heart infusion agar. The gist of the method: as §1
The test system of assay [9] is Klebsiella pneumoniae. The assay can be described thus: In vitro minimum inhibitory concentration against Klebsiella pneumoniae 8045 using brain-heart infusion agar. In short, it runs like this:
as §1

Assay [10] deals with Pseudomonas aeruginosa. The assay can be described thus: In vitro minimum inhibitory concentration against Pseudomonas aeruginosa K799 / WT using brain-heart infusion agar. The gist of the method:
as §1

Assay [11] has as its system Staphylococcus aureus. The assay can be described thus: In vivo antibacterial activity against Staphylococcus aureus NCTC 10649 infected mouse by oral administration. The gist of the method:
(§2)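 Compound was given in water or in dilute NaOH diluted with water, orally or subcutaneously. The dose was split equally between 1 and 5 h post-infection. Groups were 10 mice at ≥3 dose levels. ED50 was calculated from day-6 cumulative mortality by the trimmed Logit method.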

Assay [12] has as its system Staphylococcus aureus. The assay can be described thus: In vivo antibacterial activity against Staphylococcus aureus NCTC 10649 infected mouse by subcutaneous administration. The settings on record: sc. The gist of the method: as §2
For assay [13], the system named is Staphylococcus aureus. The assay can be described thus: In vitro minimum inhibitory concentrationp against Staphylococcus aureus ATCC 6538P using brain-heart infusion agar. The gist of the method: as §1

For `O=C(O)c1cn(C2CC2)c2nc(N3CC/C(=N\O)C3)c(F)cc2c1=O`, the minimal inhibitory concentration (MIC) stood at 0.2 µg/mL (≈ 0.578 µM) in the assay with Acinetobacter; 0.39 µg/mL (≈ 1.13 µM) in the assay on Enterococcus faecium; 0.02 µg/mL (≈ 0.0578 µM) in the assay with Escherichia coli; 0.2 µg/mL (≈ 0.578 µM) in the assay with Klebsiella aerogenes; 0.05 µg/mL (≈ 0.144 µM) in the assay on Klebsiella pneumoniae [1]; 0.78 µg/mL (≈ 2.25 µM) with Pseudomonas aeruginosa [2]. In addition, the MIC against Pseudomonas aeruginosa [3] was > 100 µg/mL; against Staphylococcus aureus [4] it was 0.02 µg/mL (≈ 0.0578 µM); in the assay on Staphylococcus aureus [5] it was 0.05 µg/mL (≈ 0.144 µM); in the assay on Staphylococcus aureus [6], 0.05 µg/mL (≈ 0.144 µM); in the assay with Staphylococcus aureus [7] it was 0.05 µg/mL (≈ 0.144 µM); in assay [8], 0.05 µg/mL (≈ 0.144 µM). The MIC in the assay on Streptococcus equinus was 0.78 µg/mL (≈ 2.25 µM); in the assay with Streptococcus agalactiae it was 0.2 µg/mL (≈ 0.578 µM); against Streptococcus pyogenes, 0.39 µg/mL (≈ 1.13 µM).

As for `O=C(O)c1cn(C2CC2)c2c(F)c(N3CCC(=NO)CC3)c(F)cc2c1=O`, the MIC is 0.39 µg/mL (≈ 1.03 µM) against Acinetobacter; 0.2 µg/mL (≈ 0.53 µM) in the assay with Enterococcus faecium; 0.2 µg/mL (≈ 0.53 µM) against Escherichia coli; 0.39 µg/mL (≈ 1.03 µM) in the assay on Klebsiella aerogenes; 0.1 µg/mL (≈ 0.265 µM) against Klebsiella pneumoniae [9]; 1.56 µg/mL (≈ 4.13 µM) in the assay on Pseudomonas aeruginosa [10]. Moreover, the MIC came out at 3.1 µg/mL (≈ 8.22 µM) against Pseudomonas aeruginosa [3]; 0.01 µg/mL (≈ 0.0265 µM) in the assay with Staphylococcus aureus [4]; 0.02 µg/mL (≈ 0.053 µM) in the assay on Staphylococcus aureus [5]; 0.05 µg/mL (≈ 0.133 µM) in the assay on Staphylococcus aureus [6]; 0.02 µg/mL (≈ 0.053 µM) in the assay with Staphylococcus aureus [7]; 0.02 µg/mL (≈ 0.053 µM) in assay [8]. For the same molecule, the minimal inhibitory concentration (MIC) against Streptococcus equinus worked out at 0.39 µg/mL (≈ 1.03 µM); against Streptococcus agalactiae, 0.2 µg/mL (≈ 0.53 µM); in the assay with Streptococcus pyogenes, 0.1 µg/mL (≈ 0.265 µM). In addition, the 50% effective dose (ED50) in the assay with Staphylococcus aureus [11] amounted to 3 mg/kg; in the assay on Staphylococcus aureus [12] it was 6.7 mg/kg.

As to `CO/N=C1\CCN(c2nc3c(cc2F)c(=O)c(C(=O)O)cn3-c2ccc(F)cc2F)C1`, the minimal inhibitory concentration (MIC) against Acinetobacter came to 1.56 µg/mL (≈ 3.61 µM); with Enterococcus faecium it was 0.39 µg/mL (≈ 0.902 µM); in the assay on Escherichia coli it was 0.78 µg/mL (≈ 1.8 µM); in the assay with Klebsiella aerogenes, 3.1 µg/mL (≈ 7.17 µM); in the assay with Klebsiella pneumoniae [9], 0.78 µg/mL (≈ 1.8 µM); in the assay with Pseudomonas aeruginosa [10] it was 6.2 µg/mL (≈ 14.3 µM). In addition, the MIC is 6.2 µg/mL (≈ 14.3 µM) against Pseudomonas aeruginosa [3]; 0.05 µg/mL (≈ 0.116 µM) in the assay on Staphylococcus aureus [4]; 0.1 µg/mL (≈ 0.231 µM) in the assay on Staphylococcus aureus [5]; 0.1 µg/mL (≈ 0.231 µM) in the assay on Staphylococcus aureus [6]; 0.05 µg/mL (≈ 0.116 µM) in the assay with Staphylococcus aureus [7]; 0.1 µg/mL (≈ 0.231 µM) in [8]. The MIC was found to be 1.56 µg/mL (≈ 3.61 µM) in the assay on Streptococcus equinus, 0.39 µg/mL (≈ 0.902 µM) against Streptococcus agalactiae and 0.78 µg/mL (≈ 1.8 µM) against Streptococcus pyogenes. In addition, the median effective dose (ED50) is > 12 mg/kg in the assay with Staphylococcus aureus [11] and 4.7 mg/kg in the assay on Staphylococcus aureus [12].

Turning to `CON=C1CCN(c2nc3c(cc2F)c(=O)c(C(=O)O)cn3-c2ccc(F)cc2F)CC1`, the MIC against Acinetobacter was 12.5 µg/mL (≈ 28 µM); against Enterococcus faecium, 3.1 µg/mL (≈ 6.94 µM); with Escherichia coli, 6.2 µg/mL (≈ 13.9 µM); with Klebsiella aerogenes, 12.5 µg/mL (≈ 28 µM); in the assay on Klebsiella pneumoniae [9], 3.1 µg/mL (≈ 6.94 µM); with Pseudomonas aeruginosa [10], 25 µg/mL (≈ 56 µM). The minimum inhibitory concentration (MIC) worked out at 50 µg/mL (≈ 112 µM) against Pseudomonas aeruginosa [3]; 0.1 µg/mL (≈ 0.224 µM) in the assay on Staphylococcus aureus [4]; 0.2 µg/mL (≈ 0.448 µM) with Staphylococcus aureus [5]; 0.39 µg/mL (≈ 0.874 µM) against Staphylococcus aureus [6]; 0.2 µg/mL (≈ 0.448 µM) in the assay with Staphylococcus aureus [7]; 0.39 µg/mL (≈ 0.874 µM) in assay [8]. For the same molecule, the MIC with Streptococcus equinus came out at 6.2 µg/mL (≈ 13.9 µM); in the assay on Streptococcus agalactiae, 1.56 µg/mL (≈ 3.49 µM); against Streptococcus pyogenes, 3.1 µg/mL (≈ 6.94 µM). Further, the values for the ED50 in the assay with Staphylococcus aureus [11] and in the assay on Staphylococcus aureus [12] were > 12 mg/kg and > 8 mg/kg, respectively.

Regarding `O=C(O)c1cn(-c2ccc(F)cc2F)c2cc(N3CCC(=NO)CC3)c(F)cc2c1=O`, the minimal inhibitory concentration (MIC) with Acinetobacter was found to be 1.56 µg/mL (≈ 3.62 µM); against Enterococcus faecium, 0.39 µg/mL (≈ 0.904 µM); against Escherichia coli, 0.39 µg/mL (≈ 0.904 µM); in the assay with Klebsiella aerogenes, 3.1 µg/mL (≈ 7.19 µM); in the assay on Klebsiella pneumoniae [9] it was 0.39 µg/mL (≈ 0.904 µM); against Pseudomonas aeruginosa [10] it was 3.1 µg/mL (≈ 7.19 µM). For the same molecule, the MIC in the assay on Pseudomonas aeruginosa [3] is 6.2 µg/mL (≈ 14.4 µM); in the assay with Staphylococcus aureus [4], 0.05 µg/mL (≈ 0.116 µM); against Staphylococcus aureus [5], 0.1 µg/mL (≈ 0.232 µM); against Staphylococcus aureus [6], 0.1 µg/mL (≈ 0.232 µM); against Staphylococcus aureus [7] it was 0.1 µg/mL (≈ 0.232 µM); in assay [8], 0.1 µg/mL (≈ 0.232 µM). Further, the figures for the minimum inhibitory concentration (MIC) in the assay on Streptococcus equinus, against Streptococcus agalactiae and in the assay on Streptococcus pyogenes were 1.56 µg/mL (≈ 3.62 µM), 0.39 µg/mL (≈ 0.904 µM) and 0.39 µg/mL (≈ 0.904 µM), respectively. Further, the ED50 in the assay on Staphylococcus aureus [11] stood at 6 mg/kg; in the assay on Staphylococcus aureus [12], 3.2 mg/kg.

For `NC1CCN(c2cc3c(cc2F)c(=O)c(C(=O)O)cn3-c2ccc(F)cc2F)CC1`, the minimum inhibitory concentration (MIC) in the assay on Acinetobacter came to 0.78 µg/mL (≈ 1.87 µM); in the assay on Enterococcus faecium it was 0.78 µg/mL (≈ 1.87 µM); in the assay with Escherichia coli, 0.1 µg/mL (≈ 0.24 µM); with Klebsiella aerogenes, 0.39 µg/mL (≈ 0.934 µM); against Klebsiella pneumoniae [9], 0.1 µg/mL (≈ 0.24 µM); in the assay with Pseudomonas aeruginosa [10], 0.78 µg/mL (≈ 1.87 µM). Also, the minimum inhibitory concentration (MIC) against Pseudomonas aeruginosa [3] was determined as 0.78 µg/mL (≈ 1.87 µM); against Staphylococcus aureus [13] it was 0.1 µg/mL (≈ 0.24 µM); against Staphylococcus aureus [5], 0.39 µg/mL (≈ 0.934 µM); against Staphylococcus aureus [6], 0.39 µg/mL (≈ 0.934 µM); in assay [8] it was 0.39 µg/mL (≈ 0.934 µM); in the assay on Streptococcus equinus, 1.56 µg/mL (≈ 3.74 µM). Further, the minimal inhibitory concentration (MIC) is 0.78 µg/mL (≈ 1.87 µM) against Streptococcus agalactiae and 0.39 µg/mL (≈ 0.934 µM) in the assay with Streptococcus pyogenes.

Usually MIC stands for the lowest concentration found to suppress growth. A higher MIC goes with a need for much substance. The term ED50 denotes the dose that gives a 50% effect, or the effect in half of the subjects. High values mean weaker potency, low ones greater potency.
